Compound activity (PubChem)
NadD block – blocks S. aureus nicotinate mononucleotide adenylyltransferase; inhibition, % at 20 µM; 0.78% of 360,000 active; purified NadD enzyme, colorimetric absorbance read-out; AID 602399; in the data active = inhibition above about 26%
ABHD5 PLIN5 PPI – blocks binding of human ABHD5 to perilipin-5. Q00G26+Q8WTS1. Split G. princeps luciferase complementation, luminescence, 4 h. inhibition, % at 4 µM. 0.78% of 360,000 active. AID 602281;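 active = inhibition above the mean inhibition across every tested compound plus 3 SD, cut at about 22% in these data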;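 also: 0% = DMSO only wells and the 100% control is not disclosed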
Target sequence (Q00G26 whole entry, looked up): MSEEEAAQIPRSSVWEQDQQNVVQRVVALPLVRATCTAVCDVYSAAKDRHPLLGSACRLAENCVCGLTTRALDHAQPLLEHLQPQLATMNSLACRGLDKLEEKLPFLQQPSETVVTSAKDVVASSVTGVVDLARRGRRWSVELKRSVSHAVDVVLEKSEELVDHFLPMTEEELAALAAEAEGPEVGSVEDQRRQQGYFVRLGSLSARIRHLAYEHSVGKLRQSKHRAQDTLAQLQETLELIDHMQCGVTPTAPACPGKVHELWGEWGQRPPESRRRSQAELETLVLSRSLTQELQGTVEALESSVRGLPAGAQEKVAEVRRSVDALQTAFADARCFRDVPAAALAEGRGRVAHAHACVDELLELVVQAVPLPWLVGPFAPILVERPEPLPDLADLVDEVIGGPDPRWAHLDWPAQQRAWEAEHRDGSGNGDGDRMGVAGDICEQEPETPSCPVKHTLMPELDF
Target sequence (Q8WTS1 whole entry, looked up): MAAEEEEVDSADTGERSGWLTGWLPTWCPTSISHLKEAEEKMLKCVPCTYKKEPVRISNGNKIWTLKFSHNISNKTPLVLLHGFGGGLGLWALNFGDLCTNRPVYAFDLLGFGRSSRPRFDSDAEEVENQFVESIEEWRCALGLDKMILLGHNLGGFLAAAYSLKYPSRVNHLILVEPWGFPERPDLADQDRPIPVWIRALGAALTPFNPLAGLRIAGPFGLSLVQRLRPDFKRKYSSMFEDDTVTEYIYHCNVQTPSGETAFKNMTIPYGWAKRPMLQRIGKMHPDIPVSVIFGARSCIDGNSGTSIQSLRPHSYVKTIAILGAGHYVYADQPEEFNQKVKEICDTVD
core dimer inh – blocks dimerization of HCV core protein; inhibition, % at 5 µM; AID 1899; 0.33% of 300,000 active; TR-FRET GST/Flag-core106 dimerization, 1536-well;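 active = inhibition above the mean of all tested compounds plus 3 SD, set per screening campaign, cut at about 45% in these data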
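Assay system: tagged HCV core106 pair (GST and Flag); medium: KF-containing HEPES buffer, pH 7.45, DTT, CHAPS, BSA; also added: Eu donor and XL665 acceptor anti-tag antibodies; dosing: 5 µM single dose; timing: compound-protein-antibody incubation 4 h at 22.5 °C; signal: TR-FRET 671 and 617 nm emission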
rCAG RNA binder – r(CAG) repeat RNA binding; 1.3% of 370,000 active; TO-PRO-1 dye displacement fluorescence; inhibition, % at 3 µM;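 active = inhibition above the plate cutoff, the mean of all test compounds on that plate plus 3 SD, cut at about 35% in these data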;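 also: 0% = DMSO alone and 100% = 100 µM mitoxantrone as full dye displacement; higher means more dye released from RNA so lower well fluorescence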
rCAG binder conf – r(CAG) RNA repeat binding, confirmation; inhibition, % at 3 µM; 70% of 4,300 active; TO-PRO-1 dye displacement fluorescence; shares compounds with rCAG RNA binder; AID 652065;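 active = inhibition above a per-plate cutoff, the mean inhibition of sample wells plus 3 SD, cut at about 35% in these data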;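 also: loss of TO-PRO-1 fluorescence as compound displaces dye from 1x1 AA loop RNA; 0% = DMSO only wells and 100% = 100 µM mitoxantrone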
DNA CAG counter – counter-screen for rCAG RNA binders: DNA CAG dye complex inhibitors | inhibition, % at 3 µM | shares compounds with rCAG RNA binder | 94% of 4,300 active | d(CAG) DNA oligo TO-PRO-1 dye displacement, fluorescence;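 active = inhibition above its plate's cutoff, the mean test-well inhibition plus 3 SD, cut at about 4.8% in these data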;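 also: 0% = DNA dye mix with DMSO and 100% = 100 µM mitoxantrone; hits displace the dye from DNA and so lower well fluorescence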
* marks the source's active call; other numbers are inactive results; · = no result shown. Only some compounds are listed: those with a hit (about 2.6% of all), similar ones and a draw of the others.

SMILES	NadD block	ABHD5 PLIN5 PPI	core dimer inh	rCAG RNA binder	rCAG binder conf	DNA CAG counter
Cc1ccc([N+](=O)[O-])cc1N(CC(=O)Nc1ccc(S(=O)(=O)Nc2cccc(C(F)(F)F)c2)cc1)S(C)(=O)=O	29	21	7	58*	56*	18*
Cc1nc(C)c(-c2csc(Nc3ccc(S(N)(=O)=O)cc3)n2)s1	0	2	·	5	·	·
N#Cc1c(-c2ccccc2)nc(SCc2cccc(Cl)c2)[nH]c1=O	12	0	16	82*	76*	43*
C=C(C)C(O)CC/C(C)=C/Cc1c(O)ccc(C(=O)/C=C/c2ccc(O)cc2)c1O (configuration not stated)	-1	3	·	27	·	·
Cc1cc2nc(-c3ccc(Cl)cc3)c(Cc3cccc(Cl)c3)n2c(C)c1Br	26	5	·	25	·	·
O=C1CC(c2ccc(O)c(O)c2)Oc2c1ccc(O)c2O (configuration not stated)	13	8	-7	48*	49*	21*
C=CCN(C)CC#Cc1ccc(F)cc1	·	·	·	1	·	·
COCC(=O)N(Cc1ccccc1)c1ccccc1C(=O)Nc1cc(OC)ccc1OC	·	·	·	0	·	·
COc1ccc(/C=N\NC(=O)c2cc(O)c(O)c(O)c2)cc1COc1ccc(C(=O)OCC(C)C)cc1	60*	6	22	50*	56*	35*
CCC1CCCCN1C(=O)c1cccc(S(=O)(=O)Nc2cc(C(F)(F)F)ccc2Cl)c1 (configuration not stated)	2	-7	17	36*	56*	16*
Cc1ccc2nc(CN(C)C(=O)[C@@H](Cc3ccccc3)NC(=O)[C@H]3O[C@@H](n4cnc(C(N)=O)n4)[C@H](O)[C@@H]3O)[nH]c2c1	·	·	·	5	·	·
COC(=O)C1CCN(C(=O)C2CC(=O)N(c3ccc(OC)cc3)C2c2ccc(OC)cc2)CC1 (configuration not stated)	·	·	·	6	·	·
O=C(CSCc1cc(=O)[nH][nH]1)Nc1ccc(F)cc1	0	-7	-3	6	·	·
CCC(=O)NCC[C@@H]1CCc2ccc3c(c21)CCO3	·	·	·	3	·	·
C=CCN1C[C@@H](COCc2ccccc2)OCCS1(=O)=O	·	·	·	-2	·	·
COC(=O)[C@]12C[C@H](CC(=O)N3CCCCC3)C(=O)N(Cc3ccc(Cl)cc3Cl)C1=C[C@H](C(C)(C)C)O[C@@H]2C	·	·	·	7	·	·
COc1cc(C2C(C#N)=C(N)Oc3c2c(-c2ccccc2)nn3-c2ccccc2)cc(OC)c1OC (configuration not stated)	8	-16	11	62*	25	8.5*
COC(=O)c1c(N2C(=O)Nc3ccccc3N2O)sc2c1CCCC2	-2	0	12	40*	36*	8.4*
COc1ccc(CSC(=S)NNc2ccccc2)cc1	2	-31	·	6	·	·
CCc1c(Cc2cccc(F)c2)ncn1CCc1ccccc1OC	·	·	·	-1	·	·
CCCCCCCCN1C(=O)[C@@H](CC(=O)N2CCN(C(=O)C3CC3)CC2)C[C@@]2(C(=O)OC)C1=C[C@H](C(C)C)O[C@@H]2C1CC1	·	·	·	7	·	·
Nc1cc2c(cc1[N+](=O)[O-])-c1ccccc1C2=NO	5	-2	·	44*	30	24*
CCN(CC)S(=O)(=O)c1ccc(S(=O)(=O)Nc2ccc3c(c2)oc2ccccc23)cc1	11	-7	9	56*	51*	18*
COc1cccc(CNC(=O)c2c[nH]n3c(=O)c(Cl)c(C)nc23)c1	12	-4	10	61*	35*	8.0*
CC(C)CCN1C(=O)c2ccc(C(=O)Nc3ccc(Br)cc3C(=O)O)cc2C1=O	22	0	13	63*	79*	73*
SMILES	NadD block	ABHD5 PLIN5 PPI	core dimer inh	rCAG RNA binder	rCAG binder conf	DNA CAG counter
COCCCNc1nc2ccccc2nc1NS(=O)(=O)c1cccc(Cl)c1	-6	2	0	38*	32	6.7*
O=C(NC1CC1)c1ccc2nc([C@@H]3O[C@H](CO)[C@H](O)[C@H](O)[C@H]3O)[nH]c2c1	-1	14	·	1	·	·
Nc1[nH]c(C(=O)c2ccccc2)c(-c2ccc(Cl)c(F)c2)c1C(=O)NCCc1c[nH]c2ccccc12	29	-16	·	6	·	·
C[C@H](CO)N1C[C@H](C)[C@@H](CN(C)C(=O)Nc2ccc(-c3cccs3)cc2)OCc2cn(nn2)CCCC1=O	·	·	·	10	·	·
CCOC(=O)Nc1ccc2c(c1)N(C(=O)CCN(CC)CC)c1ccccc1CC2	-2	0	5	-6	·	·
Clc1ccc(-c2nc3c4ccccc4ccn3c2Cc2ccsc2)cc1	23	-3	·	9	·	·
Fc1cccc2sc(Nc3nc4c(F)cccc4s3)nc12	13	-1	18	58*	60*	24*
Cc1ccc(S(=O)(=O)N2[C@@H](c3ccccc3)C(C(=O)O)=CC[C@H]2c2ccc3c(c2)OCO3)cc1	2	-2	14	54*	43*	11*
Cc1cc(NS(=O)(=O)c2ccc(NC(=O)COc3ccc(Cl)c(C)c3)cc2)no1	4	-10	·	41*	32	8.3*
N=C1C(c2nc(-c3ccc(Cl)cc3)cs2)=C(O)CN1NC(=O)c1ccc(O)cc1	19	10	23	22	·	·
CC(=O)NS(=O)(=O)c1cccnc1Nc1ccc(Cl)c(Cl)c1	-4	14	3	37*	38*	14*
Cc1cccc(C)c1NC(=O)C1C(c2ccc3c(c2)OCO3)=Nc2ccccc2N1C(=O)c1cccc2ccccc12 (configuration not stated)	·	5	·	17	·	·
CCSc1nsc(NC(=O)Nc2cccc(OC)c2)n1	-2	-3	-6	58*	20	16*
COc1ccc(-n2nc(C(=O)NCC(=O)Nc3cc(OC)ccc3OC)c3ccccc3c2=O)cc1	-5	10	14	17	·	·
COc1cccc([C@@H]2CC=C(C(=O)O)[C@H](c3ccccc3)N2S(=O)(=O)c2ccc(C)cc2)c1	0	5	18	43*	37*	8.9*
O=C(NC1CCCCN(Cc2ccc(Cl)cc2)C1=O)c1cccc(C(F)(F)F)c1 (configuration not stated)	·	·	·	4	·	·
CCOC(=O)c1sc(N2C(=O)C(O)=C(C(=O)c3ccco3)C2c2cccc([N+](=O)[O-])c2)nc1C (configuration not stated)	14	0	17	70*	82*	50*
COc1ccc([C@@H]2CC=C(C(=O)O)[C@H](c3ccc(Br)cc3)N2S(=O)(=O)c2ccc(C)cc2)cc1OC	10	0	·	47*	43*	14*
O=C(CSc1nnc(-c2ccco2)c(-c2ccco2)n1)Nc1ccccc1	15	26*	51*	60*	28	15*
O=C(Nc1ccccc1C(=O)O)c1cc(S(=O)(=O)Nc2cccc(F)c2)ccc1Cl	-2	-4	19	45*	30	9.3*
C=CCn1c(SCC(=O)N2CCCC2)nc2scc(-c3cccs3)c2c1=O	-4	-2	10	7	·	·
